Calls of active or inactive are those of the source. The calls are words filed in the database; no cut-off is given here.
What was measured:
Leishmania donovani [1] = test: Antileishmanial activity against Leishmania donovani MHOM/IN/80/Dd8 promastigotes infected in ip dosed BALB/c mouse assessed as reduction in parasite load in liver administered once daily for 5 days measured 7 days post dose by giemsa staining-based assay; type: functional, organism-based
Summary of the method: (§1)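 Hamster-passaged strain was transformed to promastigotes. Stationary-phase cells (2 × 10^7 in 0.2 mL PBS) were injected into the tail vein of BALB/c mice. From day 15 post-infection, mice received compound ip in 8% DMSO in PBS for 5 consecutive days, 5 mice per group. Mice were killed day 7 post-treatment. Liver and spleen burden was read from Giemsa-stained stamp smears as LDU.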

Leishmania donovani [2] = test: Antileishmanial activity against Leishmania donovani MHOM/IN/80/Dd8 promastigotes harboring luciferase reporter gene at 100 uM after 48 hrs by Steady-Glo luminescence assay; type: functional, organism-based
Summary of the method: (§2)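 Luciferase-expressing L. donovani Dd8 promastigotes were grown at 24 °C in M199 with 10% heat-inactivated FBS and G418 20 μg/mL. They were treated at varied concentrations for 24 and 48 h, and inhibition was read as relative luminescence units versus untreated control. IC50 was from dose–response; screening values are mean ± SD of at least three experiments in duplicate.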

Leishmania donovani [3] = test: Antileishmanial activity against Leishmania donovani MHOM/IN/80/Dd8 promastigotes harboring luciferase reporter gene at 50 uM after 48 hrs by Steady-Glo luminescence assay relative to control; type: functional; details: MHOM/IN/80/Dd8, 48 h; summary of the method: as §2
Leishmania donovani [4] = test: Antileishmanial activity against Leishmania donovani MHOM/IN/80/Dd8 amastigotes harboring luciferase reporter gene infected in mouse J774 cells at 50 uM after 48 hrs by Steady-Glo luminescence assay relative to control; type: functional; details: MHOM/IN/80/Dd8, J774, 48 h
Summary of the method: (§3)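 Infection of J774 macrophages with L. donovani Dd8 promastigotes at a 1:8 cell:parasite ratio. Compounds were diluted 2-fold in RPMI over 3.125–100 μM final and applied for 48 h. Amastigote inhibition was read by luciferase (RLU) or by Giemsa count of amastigotes per 100 macrophages. IC50 was from dose–response; n = 3 independent experiments done in replicate.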

Leishmania donovani [5] = test: Antileishmanial activity against Leishmania donovani MHOM/IN/80/Dd8 amastigotes harboring luciferase reporter gene infected in mouse J774 cells after 48 hrs by Giemsa staining-based microscopic assay; type: functional, organism-based; details: for IC50: MHOM/IN/80/Dd8, J774, 48 h; summary of the method: as §3
Leishmania donovani [6] = test: Antileishmanial activity against Leishmania donovani MHOM/IN/80/Dd8 promastigotes harboring luciferase reporter gene after 48 hrs by Steady-Glo luminescence assay relative to control; type: functional; summary of the method: as §2
[7] = Cytotoxicity against African green monkey Vero cells assessed as cell viability up to 100 uM measured after 48 hrs by MTT assay relative to control; type: cell-based; details: chlorocebus sabaeus, read-out: Activity
Summary of the method: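 Vero cells and J774 macrophages were exposed to 12.5−400 μM compound for 48 h. Viability was read by MTT. CC50 was derived from the curve. Mean ± SD, n = 3 experiments in replicate.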

[8] = Stability of the compound in simulated gastric fluid assessed as parent compound remaining measured after 2 hrs by UPLC analysis; type: ADME; details: read-out: Stability
Summary of the method: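 Compound incubated 2 h in simulated gastric fluid (pH 1.2) […] or in simulated intestinal fluid (pH 6.5) […]; the percentage of intact compound remaining was reported.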

Leishmania donovani [9] = test: Antileishmanial activity against Leishmania donovani MHOM/IN/80/Dd8 promastigotes infected in BALB/c mouse assessed as reduction in parasite load in spleen at 50 mg/kg, ip administered once daily for 5 days measured 7 days post dose by giemsa staining-based assay relative to control; type: functional; set-up: scale not given: the % may be the effect or the level left; summary of the method: as §1
[10] = Toxicity in BALB/c mouse infected with Leishmania donovani MHOM/IN/80/Dd8 promastigotes assessed as death at 12.5 to 200 mg/kg, ip administered once daily for 5 days measured up to 7 days post dose; type: organism-based; details: in vivo
Summary of the method: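 BALB/c mice (20 ± 2 g) were infected by tail-vein injection of 2 × 10^7 stationary-phase promastigotes. At day 15 they received ip doses in 8% DMSO/PBS for 5 consecutive days and were killed at day 7 post-treatment. Survival, general health and body weight were monitored; 5 mice per group.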

Leishmania donovani [11] = test: Antileishmanial activity against Leishmania donovani MHOM/IN/80/Dd8 promastigotes infected in BALB/c mouse assessed as reduction in parasite load in liver at 25 mg/kg, ip administered once daily for 5 days measured 7 days post dose by giemsa staining-based assay relative to control; type: functional; set-up: scale not given: the % may be the effect or the level left; summary of the method: as §1
Leishmania donovani [12] = test: Antileishmanial activity against Leishmania donovani MHOM/IN/80/Dd8 amastigotes harboring luciferase reporter gene infected in mouse J774 cells assessed as stimulation of host immunity by measuring change in TNFalpha level at 50 uM after 48 hrs by ELISA; type: functional, organism-based
Summary of the method: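 Infected J774 macrophages (24 h infection) were treated with 50 μM compound for 48 h. Culture supernatants were assayed by ELISA for TNF-α and IL-12 (Th1) and for TGF-β and IL-10 (Th2), compared with infected untreated cells.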

Leishmania donovani [13] = test: Induction of apoptosis in Leishmania donovani MHOM/IN/80/Dd8 promastigotes assessed as early apoptotic cells at 50 uM measured after 12 hrs by Annexin V-FITC/propidium iodide staining based assay (reference value: 6.91%); type: functional
Leishmania donovani [14] = test: Induction of apoptosis in Leishmania donovani MHOM/IN/80/Dd8 promastigotes assessed as late apoptotic cells at 50 uM measured after 12 hrs by Annexin V-FITC/propidium iodide staining based assay (reference value: 0.02%); type: functional
Leishmania donovani [15] = test: Induction of apoptosis in Leishmania donovani MHOM/IN/80/Dd8 promastigotes assessed as late apoptotic cells at 50 uM measured after 48 hrs by Annexin V-FITC/propidium iodide staining based assay (reference value: 0.46%); type: functional
Leishmania donovani [16] = test: Induction of mitochondrial potential loss in Leishmania donovani MHOM/IN/80/Dd8 promastigotes assessed as shift in red to green fluorescence at 50 uM after 6 hrs by JC1 dye-based flow cytometry (reference value: 7.37%); type: functional
Summary of the method: (§4)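 Exponential-phase promastigotes were incubated with 50 μM compound for 6−48 h, or 0.1% DMSO vehicle. CCCP (50 μM) served as positive control. After JC-1 staining, the red-to-green fluorescence shift was measured by flow cytometry.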

Leishmania donovani [17] = test: Induction of mitochondrial potential loss in Leishmania donovani MHOM/IN/80/Dd8 promastigotes at 50 uM by JC1 dye-based flow cytometry; type: functional, organism-based; details: TDE = time-dependent effect; summary of the method: as §4
Leishmania donovani [18] = test: Induction of reactive oxygen species generation in Leishmania donovani MHOM/IN/80/Dd8 promastigotes at 50 uM measured after 12 hrs by H2DCFDA probe-based flow cytometry (reference value: 7%); type: functional
Leishmania donovani [19] = test: Induction of nitric oxide generation in Leishmania donovani MHOM/IN/80/Dd8 promastigotes assessed as increase in fluorescence at 50 uM measured after 12 hrs by DAF-2DA dye-based flow cytometry relative to control; type: functional
Summary of the method: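 Log-phase promastigotes exposed to 50 μM for 6–18 h, vehicle control 0.1% DMSO, then labelled with 40 μM DAF-2DA. Fluorescence (GMFC) read by flow cytometry and expressed as fold change over vehicle. At least 3 independent experiments in duplicate.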

[20] = Elimination rate constant in BALB/c mouse at 50 mg/kg, po administered via gavage by LC-MS/MS analysis; type: ADME, organism-based; details: in vivo

SMILES	Activity (Leishmania donovani [1])	inhibition (Leishmania donovani [2])	inhibition at 50 µM (Leishmania donovani [3])	inhibition at 50 µM (Leishmania donovani [4])	inhibition (Leishmania donovani [5])	IC50 (Leishmania donovani [5])	Imax (Leishmania donovani [6])	viability at 48 h [7]	remaining at 2 h [8]	Activity (Leishmania donovani [9])	Activity [10]	further results
Cc1cc(-c2cccc(OCCn3c([N+](=O)[O-])cnc3C)c2)nc2ccccc12	Dose-dependent effect	Active	94.7%	93.2 to 96%	Dose-dependent effect	9.09 µM	>93%	> 86%	84.7%	>50%	Non-Toxic	–
Cc1cc(-c2ccc(OCCn3c([N+](=O)[O-])cnc3C)cc2)nc2ccccc12	Dose-dependent effect	Active	94.4%	93.8 to 96%	Dose-dependent effect	4.06 µM	>93%	> 86%	83.6%	>80.3%	Non-Toxic	Activity (Leishmania donovani [11]): >62%; Activity (Leishmania donovani [12]): inactive; Activity (Leishmania donovani [13]): 12.89%; Activity (Leishmania donovani [14]): 1.43%; Activity (Leishmania donovani [15]): 44.11%; Activity (Leishmania donovani [16]): 23.15%; Activity (Leishmania donovani [17]): Tde; Activity (Leishmania donovani [18]): 31.61%; fold change (FC) (Leishmania donovani [19]): 3.6; k el [20]: 4.72e-05 s⁻¹

— ChEMBL document CHEMBL4396890, “Synthesis, Biological Evaluation, Structure-Activity Relationship, and Mechanism of Action Studies of Quinoline-Metronidazole Derivatives Against Experimental Visceral Leishmaniasis” (J Med Chem, 2019)
